Screening data (PubChem)
Mdm2-MdmX inh: disrupts the human Mdm2-MdmX interaction; O15151+Q00987; SaOS-2 split-luciferase Mdm2/MdmX complementation, luminescence; inhibition, % at 8 µM; 330,000 tested, 3% active; AID 485346;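 active = inhibition of at least 50% at 8 µM in the primary screen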
Target sequence (O15151 whole entry, looked up): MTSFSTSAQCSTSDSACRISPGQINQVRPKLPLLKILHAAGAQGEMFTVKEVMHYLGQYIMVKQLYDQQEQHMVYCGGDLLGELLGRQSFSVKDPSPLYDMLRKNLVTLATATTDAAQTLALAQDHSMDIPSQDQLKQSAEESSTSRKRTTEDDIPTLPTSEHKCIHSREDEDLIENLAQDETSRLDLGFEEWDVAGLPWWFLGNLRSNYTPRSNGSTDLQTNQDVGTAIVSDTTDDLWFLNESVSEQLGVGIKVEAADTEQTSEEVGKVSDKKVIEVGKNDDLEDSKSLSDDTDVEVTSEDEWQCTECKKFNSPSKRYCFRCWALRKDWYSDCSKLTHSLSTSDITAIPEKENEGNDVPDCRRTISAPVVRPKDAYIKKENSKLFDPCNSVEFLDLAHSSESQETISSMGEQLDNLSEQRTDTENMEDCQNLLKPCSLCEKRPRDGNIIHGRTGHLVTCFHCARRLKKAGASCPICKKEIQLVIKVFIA
Target sequence (Q00987 whole entry, looked up): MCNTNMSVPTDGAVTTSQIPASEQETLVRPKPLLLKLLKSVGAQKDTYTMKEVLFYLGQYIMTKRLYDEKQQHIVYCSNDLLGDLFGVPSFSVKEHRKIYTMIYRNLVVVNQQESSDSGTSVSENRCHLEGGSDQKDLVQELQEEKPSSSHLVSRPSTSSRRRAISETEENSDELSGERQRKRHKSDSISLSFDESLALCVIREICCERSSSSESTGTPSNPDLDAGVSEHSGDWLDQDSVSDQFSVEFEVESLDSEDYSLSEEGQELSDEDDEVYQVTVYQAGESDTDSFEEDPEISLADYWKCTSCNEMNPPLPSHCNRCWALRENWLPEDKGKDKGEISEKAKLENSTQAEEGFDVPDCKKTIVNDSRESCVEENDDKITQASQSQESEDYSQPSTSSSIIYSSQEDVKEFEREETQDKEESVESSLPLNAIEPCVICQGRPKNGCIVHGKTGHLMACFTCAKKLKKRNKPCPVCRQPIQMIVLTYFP
Jurkat NFkB inh: inhibitors of the PMA/ionomycin-induced NF-kB reporter in Jurkat cells; 330,000 tested, 0.53% active; PMA/ionomycin-induced NF-kB luciferase reporter, luminescence; inhibition, % at 4 µM; AID 435003; in the data active = inhibition above about 50%
VIM-2 inhibitor: inhibitors of Pseudomonas aeruginosa VIM-2 metallo-beta-lactamase; purified VIM-2, nitrocefin hydrolysis, epi-absorbance fluorescence; inhibition, % at 5.6 µM; 290,000 tested, 0.89% active;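 active = inhibition above the mean of all tested compounds plus 3 SD, cutoff set per screening run, cut at about 7.5% in these data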;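 also: red hydrolysis product quenches plate fluorescence so inhibitors raise well fluorescence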
aSyn UTR inh: MLPCN primary screen, SNCA 5' untranslated region; alpha-synuclein 5'UTR reporter, inhibitor activity; inhibition, % (tested at 7.5 µM); 300,000 tested, 0.82% active; in the data active = inhibition above about 60%;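 also: H4 neuroglioblastoma cells stably carrying SNCA 5'UTR luciferase fusion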
IMP-1 inh: inhibitors of Pseudomonas aeruginosa IMP-1 metallo-beta-lactamase. purified IMP-1, nitrocefin hydrolysis, epi-absorbance fluorescence. inhibition, % at 5.6 µM. 290,000 tested, 0.45% active;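 active = inhibition above the mean plus 3 SD of all compounds in the same screening run, cut at about 4.5% in these data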
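Assay system: purified recombinant IMP-1 beta-lactamase. Input: IMP-1 0.2 nM before substrate addition. Buffer or medium: Zinc- and detergent-supplemented HEPES buffer, pH 7.1. Schedule: 25 °C, 15 min preincubation, 25 min reaction. Signal: Epi-absorbance fluorescence, 480 nm excitation, 530 nm emission. Evaluation: percent inhibition from optical density relative to buffer-blank wells.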
697 NFkB inh: lowers PMA/ionomycin-induced NF-kB signal in 697 B cells; inhibition, % at 4 µM; 330,000 tested, 0.33% active; AID 435022; 697 B-cell NF-kB luciferase reporter, 16 h; in the data active = inhibition above about 35%
Jurkat NFkB conf: lowers PMA/ionomycin-induced NF-kB signal in Jurkat cells; shares compounds with Jurkat NFkB inh; Jurkat NF-kB luciferase, 16 h; inhibition, % at 4 µM; 2,700 tested, 27% active;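 active = inhibition reaching about 45% at 4 µM in either replicate, limit read from the data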
697 NFkB conf: inhibitors of the PMA/ionomycin-induced NF-kB reporter in 697 B cells, retest; 2,000 tested, 35% active; 697 B-cell NF-kB luciferase, 16 h; AID 449746; inhibition, % at 4 µM; shares compounds with 697 NFkB inh; in the data active = inhibition mostly above about 28%, no sharp cut-off; inactive = mostly below about 22%
Mdm2-MdmX conf: human Mdm2/MdmX binding inhibition, confirmed; luminescent assay; inhibition, % at 8 µM; 10,000 tested, 55% active; shares compounds with Mdm2-MdmX inh; in the data active = inhibition above about 40%
Full FLuc ctr: counter-screen for Mdm2/MdmX inhibitors: full-length luciferase | shares compounds with Mdm2-MdmX inh | SaOS-2 full-length luciferase counterscreen, luminescence | inhibition, % at 8 µM | 6,200 tested, 77% active;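 active = mean inhibition at 8 µM reaching about 37%, which flags the compound as non-specific, limit read from the data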;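 also: p53-null SaOS-2 cells with luciferase driven by a doxycycline-inducible promoter; compound on cells about two nights before reading with doxycycline added after day one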
Each line names hits and unclear results; the compound was inactive in the other large screens (follow-up assays come after a bar, where shown). Hits are enriched below; roughly 4.7% of the tested compounds scored in any of these assays.

COc1ccc(C(=O)NNC(=O)c2ccccn2)cc1	Mdm2-MdmX inh 98, Jurkat NFkB inh 52, aSyn UTR inh 79 | Jurkat NFkB conf 63 | Mdm2-MdmX conf 94 | Full FLuc ctr inactive
Cc1oc(-c2ccc(-c3ccccc3)cc2)nc1CN(CCO)C(C)C	none | 697 NFkB conf inactive
COc1cccc(NC(=O)/C=C/c2ccc(S(=O)(=O)N3CCOCC3)cc2)c1	none (no result: VIM-2 inhibitor, aSyn UTR inh, IMP-1 inh)
CN(C)c1ccc(NC(=O)CCN2CCN(c3ccccn3)CC2)cc1	none
CN(c1ccccc1)S(=O)(=O)c1ccc(NC(=O)c2nc(S(C)(=O)=O)ncc2Cl)cc1	Mdm2-MdmX inh 98.5, Jurkat NFkB inh 53.2 | Jurkat NFkB conf inactive | Mdm2-MdmX conf 99.8 | Full FLuc ctr 50.9
CC(C)Oc1ccc(C(CCN)C2CCCCC2)cc1 (configuration not stated)	Mdm2-MdmX inh 88.3, Jurkat NFkB inh 56.1 | Jurkat NFkB conf inactive | Mdm2-MdmX conf 42.5 | Full FLuc ctr 65.4
Cc1ccc(N(CC(=O)NC2CCCC2)C(=O)CNC(=O)c2cccs2)cc1F	none
Cc1c(C(=O)OCCOC(C)C)[nH]c2c1C(=O)CC(c1ccco1)C2 (configuration not stated)	Mdm2-MdmX inh 63.8, Jurkat NFkB inh 60.2 | Jurkat NFkB conf inactive | Mdm2-MdmX conf 48.4 | Full FLuc ctr 86.2
COc1cc(C2c3cc4c(cc3C(OC3OC5COC(c6cccs6)OC5C(O)C3O)C3COC(=O)C23)OCO4)cc(OC)c1O (configuration not stated)	Mdm2-MdmX inh 94, Jurkat NFkB inh 80, aSyn UTR inh 82 | Jurkat NFkB conf 94 | Mdm2-MdmX conf 88 | Full FLuc ctr inactive
COc1ccccc1NS(=O)(=O)c1ccc(O)c(C(=O)OCC(=O)N2c3ccccc3CC2C)c1 (configuration not stated)	none
CN(C)c1ccc2c(c1)OC(N)=C(C#N)C2c1cccc(F)c1 (configuration not stated)	Mdm2-MdmX inh 65.5, Jurkat NFkB inh 76.9, aSyn UTR inh 68.0 | Jurkat NFkB conf 55.4 | Mdm2-MdmX conf 61.6 | Full FLuc ctr 96.9
CCOc1ccc(NC(=O)CNC(=O)c2nn(-c3ccc(OC)c(OC)c3)c(=O)c3ccccc23)cc1	none
CN(C)S(=O)(=O)c1cccc(NC(=O)COC(=O)c2cccnc2Cl)c1	none (no result: VIM-2 inhibitor, aSyn UTR inh, IMP-1 inh)
O=C(CS(=O)(=O)c1cccc(C(F)(F)F)c1)Nc1ccccc1Cl	none
Cc1ccc(C)c(NC(=O)C(Sc2nc3ccccc3c(=O)n2CC(C)C)c2ccccc2)c1 (configuration not stated)	Mdm2-MdmX inh 83.5, Jurkat NFkB inh 65.0 | Jurkat NFkB conf inactive | Mdm2-MdmX conf 63.0 | Full FLuc ctr 82.7
COc1ccc(/C=N/Nc2ccc(C(=O)O)cc2)c(OC)c1OC	none
Cc1ccc(S(=O)(=O)NCCC(=O)N2CCN(c3ccccc3)CC2)cc1C	none (no result: VIM-2 inhibitor, aSyn UTR inh, IMP-1 inh)
CCCC[C@@H](CN[C@H](C)CNC)NCC1CCC(C(C)(C)C)CC1 (some centres not stated)	Mdm2-MdmX inh 100, Jurkat NFkB inh 53 | Jurkat NFkB conf inactive | Mdm2-MdmX conf 97 | Full FLuc ctr 56
Cc1ccc(OCCNC(=O)CNC(=O)c2ccc(Cl)c([N+](=O)[O-])c2)cc1	none (no result: VIM-2 inhibitor, aSyn UTR inh, IMP-1 inh)
O=C(CCN1C(=O)NC2(CCCC2)C1=O)Nc1ccc(-c2nc3ccccc3s2)cc1	none (no result: VIM-2 inhibitor, aSyn UTR inh, IMP-1 inh) | Jurkat NFkB conf inactive | 697 NFkB conf inactive
CCC(C)(C)c1ccc(OCCCC[n+]2ccc(C)cc2)c(C(C)(C)CC)c1	Mdm2-MdmX inh 98.5, Jurkat NFkB inh 53.8, 697 NFkB inh 81.3 | Jurkat NFkB conf 55.1 | 697 NFkB conf 44.4 | Mdm2-MdmX conf 97.2 | Full FLuc ctr 53.4
O=C(Cc1cccc2ccccc12)NC(NC(=S)Nc1ccccc1Cl)C(Cl)(Cl)Cl (configuration not stated)	none
CCCCn1c(N)c(N(CC(C)C)C(=O)CCS(=O)(=O)c2ccc(C)cc2)c(=O)[nH]c1=O	none (no result: VIM-2 inhibitor, IMP-1 inh)
COc1ccc2cc(CN(CC3CCCO3)C(=S)Nc3ccccc3)c(=O)[nH]c2c1 (configuration not stated)	Mdm2-MdmX inh 51.6 | Jurkat NFkB conf inactive | Mdm2-MdmX conf 51.0 | Full FLuc ctr 57.4
COc1ccc2c(c1)C=C(C(=O)OCc1cccnc1)CO2	none
Cc1cc(C)c2ccc(N)nc2c1O	Mdm2-MdmX inh 82.9, Jurkat NFkB inh 52.1, aSyn UTR inh 64.7 | Jurkat NFkB conf inactive | Mdm2-MdmX conf 74.7 | Full FLuc ctr 41.4
COc1ccc(C)cc1NC(=O)C(Sc1nnc(Nc2cc(C)ccc2OC)s1)c1ccccc1 (configuration not stated)	none
Cc1nn(-c2ccccc2)c(C)c1/C=N/NC(=O)c1cc(-c2cccs2)[nH]n1	Mdm2-MdmX inh 70, Jurkat NFkB inh 53, 697 NFkB inh 45 | Jurkat NFkB conf 57 | 697 NFkB conf 51 | Mdm2-MdmX conf 56 | Full FLuc ctr 78
CC(=O)Nc1ccc(NC(=O)CN2CCN(c3ccccn3)CC2)cc1	none
COc1cc(/C=C/C(=O)c2ccc([N+](=O)[O-])o2)ccc1O	Mdm2-MdmX inh 100.3, Jurkat NFkB inh 70.8, aSyn UTR inh 67.1 (no result: VIM-2 inhibitor, IMP-1 inh) | Jurkat NFkB conf 47.5 | Mdm2-MdmX conf 100.2 | Full FLuc ctr inactive
COCCn1c(C)cc(C2=NNC(=NC3CC3)SC2)c1C	Mdm2-MdmX inh 94.7, Jurkat NFkB inh 75.4, aSyn UTR inh 112.1, 697 NFkB inh 68.4 | Jurkat NFkB conf 93.7 | 697 NFkB conf 65.2 | Mdm2-MdmX conf 93.8 | Full FLuc ctr 53.1
Cc1noc(NS(=O)(=O)c2ccc(NC(=O)C(F)(F)C(F)(F)C(F)(F)F)cc2)c1C	none (no result: VIM-2 inhibitor, aSyn UTR inh, IMP-1 inh)
CO/N=C/C(=N\Nc1ccc(C)cc1)C(=O)c1ccc(OC)cc1	Mdm2-MdmX inh 54.7, Jurkat NFkB inh 50.9 | Jurkat NFkB conf inactive | Mdm2-MdmX conf 58.4 | Full FLuc ctr 64.8
c1ccc2c(c1)nnn1c3ccccc3nc21	none
Cc1cccnc1NC(=O)c1cccc(S(=O)(=O)N2CCCc3ccccc32)c1	none
CCCCCOc1ccc(Br)cc1/C(C)=N/NC1=NCCN1	Mdm2-MdmX inh 86, Jurkat NFkB inh 63, aSyn UTR inh 88 | Jurkat NFkB conf inactive | Mdm2-MdmX conf 67 | Full FLuc ctr 63
COC(=O)c1cnc(Oc2ccc(NC(=O)NC(=O)c3c(OC)cccc3OC)cc2)cc1C(F)(F)F	Mdm2-MdmX inh 76.1, Jurkat NFkB inh 66.2, aSyn UTR inh 74.5 | Jurkat NFkB conf 60.5 | Mdm2-MdmX conf 57.5 | Full FLuc ctr 80.0
Cc1cccc(NC(=O)COC(=O)c2cccc3c2C(=O)c2ccccc2C3=O)c1C	none
Cc1cccc(N2CCN(C(=O)c3cccc(N4CCCC4=O)c3)C(C)C2)c1 (configuration not stated)	Mdm2-MdmX inh 54.6, Jurkat NFkB inh 55.8 | Jurkat NFkB conf inactive | Mdm2-MdmX conf 60.1 | Full FLuc ctr 50.3
CCOC(=O)c1[nH]c2c(c1C)C(=O)CC(c1ccco1)C2 (configuration not stated)	Mdm2-MdmX inh 60.3, Jurkat NFkB inh 75.3, aSyn UTR inh 73.3 | Jurkat NFkB conf 55.3 | Mdm2-MdmX conf 58.8 | Full FLuc ctr 84.4
O=C(N[C@@H](Cc1ccccc1)C(=O)CCl)OCc1ccccc1	Mdm2-MdmX inh 96, Jurkat NFkB inh 83 (no result: VIM-2 inhibitor, aSyn UTR inh, IMP-1 inh) | Jurkat NFkB conf 48 | Mdm2-MdmX conf 85 | Full FLuc ctr inactive
